Activity calls are given as the source filed them. The rule behind the calls is not given here.

One experiment concerns Staphylococcus aureus. As to the kind of experiment: Antibacterial activity against Staphylococcus aureus at 10 ug/ml after 24 hrs by disk diffusion method. The settings on record: read-out: IZ. In kind it is functional. Put shortly: (§1)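 Disk diffusion on filter-paper discs impregnated with DMSO solutions of test compound; filtered if turbid. Inhibition zones around dried discs measured after 24 h. Triplicate samples. Tetracycline control (20 mg/ml).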
In general terms: A growth-free zone around the sample is the usual read-out of agar diffusion tests.

Another experiment concerns Klebsiella pneumoniae. Nature of the experiment: Antibacterial activity against Klebsiella pneumoniae at 10 ug/ml after 24 hrs by disk diffusion method. In kind it is functional. The settings on record: read-out: IZ. The essentials: as §1
In a further experiment the test system is Pseudomonas aeruginosa. As to the kind of experiment: Antibacterial activity against Pseudomonas aeruginosa at 10 ug/ml after 24 hrs by disk diffusion method. The conditions noted are these: read-out: IZ. In kind it is functional. Put shortly:
as §1

The subject of a further experiment is MCF7. As to the kind of experiment: Cytotoxicity against human MCF7 cells by MTT assay. In kind it is functional, cell-based. The essentials: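 MCF-7 cells were kept at 37 °C, 5% CO2 in MEM with 10% FBS, then moved for four days to phenol red-free DMEM with 10% charcoal-stripped serum before testing. Cells were seeded at 1 × 10^4/well and exposed to compounds for 24, 48 and 72 h. MTT was added for 5 h at 37 °C, followed by DMSO solubilisation. Doxorubicin standard.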

Experiment [1] concerns Aspergillus niger. As to the kind of experiment: Antifungal activity against Aspergillus niger at 50 ug/ml by agar plate method. Type of experiment: functional. Put shortly: (§2)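 1 ml of test compound in DMSO (diluted to required level, filtered if turbid) mixed into 20–25 ml molten potato dextrose agar. After setting, plates were inoculated with fungal isolate and kept at 27 °C for seven days. Percent inhibition of fungal zone then recorded. Amphotericin control (7.5 mg/ml).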

Experiment [2] has as its system Aspergillus flavus. Nature of the experiment: Antifungal activity against Aspergillus flavus at 10 ug/ml by agar plate method. In kind it is functional. Put shortly: as §2
Experiment [3] relates to Aspergillus niger. As to the kind of experiment: Antifungal activity against Aspergillus niger at 20 ug/ml by agar plate method. Type of experiment: functional. Put shortly: as §2
Experiment [4] concerns Aspergillus flavus. As to the kind of experiment: Antifungal activity against Aspergillus flavus at 100 ug/ml by agar plate method. Type of experiment: functional. Put shortly: as §2
Experiment [5] deals with Aspergillus niger. As to the kind of experiment: Antifungal activity against Aspergillus niger at 10 ug/ml by agar plate method. In kind it is functional. Put shortly: as §2
For experiment [6], the system named is Aspergillus flavus. Nature of the experiment: Antifungal activity against Aspergillus flavus at 20 ug/ml by agar plate method. In kind it is functional. The essentials: as §2
In experiment [7] the test system is Aspergillus flavus. As to the kind of experiment: Antifungal activity against Aspergillus flavus at 50 ug/ml by agar plate method. In kind it is functional. The essentials: as §2
In experiment [8] the test system is Aspergillus niger. As to the kind of experiment: Antifungal activity against Aspergillus niger at 100 ug/ml by agar plate method. Type of experiment: functional. Put shortly:
as §2

The inhibition is the change of the read-out against control, counted positive when it falls. A lower inhibition goes with a response near the control. In the case of `O=C1c2ccccc2C(=O)N1Cc1nc2ccccc2c(=O)n1Nc1nc(-c2ccccc2)nc2ccccc12`, the zone of inhibition at 10 µg/mL is 6 mm in the experiment on Staphylococcus aureus, above 14 mm in the experiment on Klebsiella pneumoniae and above 14 mm in the experiment on Pseudomonas aeruginosa. For the same compound, in the experiment with MCF7, the result was inactive. For the same compound, the inhibition at 50 µg/mL with Aspergillus niger [1] amounted to 75%; in the experiment on Aspergillus flavus [7], 86.7%. Moreover, the figures for the inhibition at 10 µg/mL in the experiment with Aspergillus flavus [2] and with Aspergillus niger [5] were 83.3% and 25%, respectively. For the same compound, the figures for the inhibition at 20 µg/mL in the experiment with Aspergillus niger [3] and in the experiment on Aspergillus flavus [6] were 70% and 86.7%, respectively. Also, the inhibition at 100 µg/mL in the experiment on Aspergillus flavus [4] is 96.7%; in the experiment on Aspergillus niger [8], 85%.
`O=c1c2ccccc2nc(-c2ccccc2)n1Nc1nc(-c2ccccc2)nc2ccccc12`: the zone of inhibition at 10 µg/mL in the experiment on Staphylococcus aureus was 6 mm; in the experiment on Klebsiella pneumoniae, above 14 mm; with Pseudomonas aeruginosa, 10 mm. Besides, the outcome in the experiment on MCF7 was inactive. Moreover, the inhibition at 50 µg/mL in the experiment with Aspergillus niger [1] stood at 60%; with Aspergillus flavus [7] it was 93.3%. Besides, the figures for the inhibition at 10 µg/mL with Aspergillus flavus [2] and with Aspergillus niger [5] were 76.7% and 30%, respectively. For the same compound, the inhibition at 20 µg/mL in the experiment on Aspergillus niger [3] worked out at 40%; in the experiment with Aspergillus flavus [6], 83.3%. For the same compound, the inhibition at 100 µg/mL with Aspergillus flavus [4] came to 96.7%; in the experiment on Aspergillus niger [8], 75%.
On to `O=C(NCc1nc2ccccc2c(=O)n1Nc1nc(-c2ccccc2)nc2ccccc12)c1ccccc1`, for which the zone of inhibition at 10 µg/mL in the experiment on Staphylococcus aureus, with Klebsiella pneumoniae and in the experiment on Pseudomonas aeruginosa was 10 mm throughout. Also, the result in the experiment with MCF7 was Active. The inhibition at 50 µg/mL in the experiment on Aspergillus niger [1] worked out at 75%; with Aspergillus flavus [7] it was 76.7%. Besides, the inhibition at 10 µg/mL was found to be 60% with Aspergillus flavus [2] and 50% with Aspergillus niger [5]. Moreover, the inhibition at 20 µg/mL with Aspergillus niger [3] is 60%; with Aspergillus flavus [6], 66.6%. The inhibition at 100 µg/mL in the experiment on Aspergillus flavus [4] was 86.7%; in the experiment on Aspergillus niger [8], 90%.
With `O=c1c2ccccc2nc(/C=C\c2ccccc2)n1Nc1nc(-c2ccccc2)nc2ccccc12`, the zone of inhibition at 10 µg/mL was above 14 mm in the experiment on Staphylococcus aureus, 6 mm with Klebsiella pneumoniae and 10 mm in the experiment with Pseudomonas aeruginosa. Moreover, the result with MCF7 was Active. Besides, the inhibition at 50 µg/mL in the experiment on Aspergillus niger [1] was 90%; in the experiment on Aspergillus flavus [7], 86.7%. The inhibition at 10 µg/mL was 53.3% with Aspergillus flavus [2] and 60% in the experiment with Aspergillus niger [5]. For the same compound, the values for the inhibition at 20 µg/mL with Aspergillus niger [3] and with Aspergillus flavus [6] were 70% and 80%, respectively. Also, the inhibition at 100 µg/mL in the experiment with Aspergillus flavus [4] is 96.7%; in the experiment with Aspergillus niger [8], 95%.

The record behind these values is ChEMBL document CHEMBL1147854, “Synthesis and biological properties of 4-(3H)-quinazolone derivatives” (2007).
